Laboratory results published in ChEMBL document CHEMBL1125159, “Synthesis and antihyperglycemic activity of novel 5-(naphthalenylsulfonyl)-2,4-thiazolidinediones” (J Med Chem, 1990).
Active and inactive are the calls of the source. No cut-off for these calls is given here.

How the values were obtained:
[1] = organism: Mus musculus; assay: Decrease in blood glucose in mice compared to vehicle controls.; format: functional, organism-based
In short: (§1)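 Male genetically diabetic db/db mice (C57BL/KsJ, 3–7 months old), 4–6 per group. Compound 100 mg/kg given by oral gavage once daily for 4 days in 2% Tween 80/saline. Mice fasted 18 h before the final dose. Insulin 0.5 unit/kg sc given 2 h after drug. Tail-tip blood taken 2 h later from unanesthetized mice. Plasma glucose reported as percent change versus vehicle group, mean ± SE.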

[2] = organism: Mus musculus; assay: Percent decrease in blood glucose relative to vehicle-treated group with use of four to six mice; format: functional; in short: as §1
[3] = test system: Rattus norvegicus; assay: Evaluated for the blood lactate level in 24 hr fasted Sprague-Dawley rats at a dose of 200 mg/kg/day in four divided doses administered intraperitoneally; format: functional; conditions: route intraperitoneal
In short: (§2)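 24 h-fasted Sprague-Dawley rats were dosed ip at 200 mg/kg per day in four divided doses. They were then anesthetized with halothane and blood was drawn from the iliac artery for blood lactate and plasma glucose. N = 8 rats per group, compared with vehicle (p < 0.05).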

[4] = test system: Rattus norvegicus; assay: Evaluated for the plasma glucose level in 24 hr fasted Sprauge-Dawley rats at a dose of 200 mg/kg/day in four divided doses administered intraperitoneally; format: functional, organism-based; in short: as §2
[5] = Ionization constant for the compound; format: physicochemical
[6] = test system: Rattus norvegicus; assay: Plasma glucose level in 24 hr fasted Sprauge-Dawley rats at a dose of 200 mg/kg per day in four divided doses which were administered intraperitoneally; format: functional, organism-based; in short: as §2
[7] = test system: Mus musculus; assay: Plasma glucose level in diabetic db/db mice at a dose of 100 mg/kg per day for four days administered orally after 18-h fasted state
[8] = test system: Rattus norvegicus; assay: Blood lactate level in 24 hr fasted Sprauge-Dawley rats at a dose of 200 mg/kg per day in four divided doses which were administered intraperitoneally,; format: functional; conditions: route intraperitoneal; in short: as §2
[9] = test system: Mus musculus; assay: Plasma glucose level in diabetic db/db mice at a dose of 100 mg/kg per day for four days administered orally after fed state
[10] = test system: Rattus norvegicus; assay: Blood lactate level in 24 hr fasted Sprauge-Dawley rats at a dose of 200 mg/kg per day in four divided doses which were administered intraperitoneally; format: functional; conditions: route intraperitoneal; in short: as §2

Row | SMILES | Decrease [1] | Decrease [2] | other results
1 | CC1(S(=O)(=O)c2cccc3ccccc23)SC(=O)NC1=O (stereo unspecified) | inactive | – | –
2 | CN1C(=O)SC(S(=O)(=O)c2cccc3c(Br)cccc23)C1=O (stereo unspecified) | inactive | – | –
3 | COc1ccc2cc(S(=O)(=O)C3SC(=O)NC3=O)ccc2c1C(F)(F)F (stereo unspecified) | inactive | – | –
4 | O=C1NC(=O)C([S+]([O-])c2ccc3ccccc3c2)S1 (stereo unspecified) | inactive | – | –
5 | COc1ccc2cc(SC3SC(=O)NC3=O)ccc2c1C(F)(F)F (stereo unspecified) | – | -32% | –
6 | COc1ccc2c(S(=O)(=O)C3SC(=O)NC3=O)cccc2c1C(F)(F)F (stereo unspecified) | – | -40% | –
7 | N=C(N)NC(=N)NCCc1ccccc1 [PHENFORMIN] | – | – | Blood lactate [3]: 12.2 mg/dL; Plasma glucose level [4]: 85 mg/dL
8 | O=C1NC(=O)C(S(=O)(=O)c2ccc(Br)cc2)S1 (stereo unspecified) | inactive | – | –
9 | CCCCCCCCS(=O)(=O)C1SC(=O)NC1=O (stereo unspecified) | inactive | – | –
10 | O=C1NC(=O)C(Sc2ccc3ccccc3c2Br)S1 (stereo unspecified) | inactive | – | –
11 | CCOC(=O)Oc1cc2ccc(SC3SC(=O)NC3=O)cc2cc1OC(=O)OCC (stereo unspecified) | – | -22% | –
12 | CCOC(=O)Oc1ccc2cc(SC3SC(=O)NC3=O)ccc2c1 (stereo unspecified) | inactive | – | –
13 | CN1C(=O)SC(C)(S(=O)(=O)c2cccc3c(Br)cccc23)C1=O (stereo unspecified) | inactive | – | –
14 | O=C1NC(=O)C(Sc2ccc3cc(O)ccc3c2)S1 (stereo unspecified) | – | -19% | –
15 | O=C1NC(=O)C(Sc2ccc3ccccc3c2)S1 (stereo unspecified) | – | -29% | pKa [5]: 5.58
16 | CCOC(=O)Oc1cc2ccc(S(=O)(=O)C3SC(=O)NC3=O)cc2cc1OC(=O)OCC (stereo unspecified) | inactive | – | –
17 | O=C1NC(=O)C(S(=O)(=O)c2cccc3c(Br)cccc23)S1 (stereo unspecified) | – | -29% | –

Row | SMILES | Decrease [1] | Decrease [2] | other results
18 | COc1ccc2cc(S(=O)(=O)C3SC(=O)NC3=O)ccc2c1Br (stereo unspecified) | inactive | – | –
19 | O=C1NC(=O)C(Oc2ccc3ccccc3c2)S1 (stereo unspecified) | inactive | – | –
20 | O=C1NC(=O)C(S(=O)(=O)c2ccc(F)cc2)S1 (stereo unspecified) | inactive | – | –
21 | CCOC(=O)Oc1ccc2cc(S(=O)(=O)C3SC(=O)NC3=O)ccc2c1 (stereo unspecified) | inactive | – | –
22 | O=C1NC(=O)C(Cc2ccc3ccccc3c2)S1 (stereo unspecified) | – | -38% | pKa [5]: 6.83
23 | O=C1NC(=O)C(Sc2ccc3cc(O)c(O)cc3c2)S1 (stereo unspecified) | inactive | – | –
24 | O=C1NC(=O)C(S(=O)(=O)c2ccc3cc(OCc4ccccc4)ccc3c2)S1 (stereo unspecified) | inactive | – | –
25 | O=C1NC(=O)C(S(=O)(=O)c2cccc3ccccc23)S1 (stereo unspecified) | – | -34% | –
26 | O=C1NC(=O)C(S(=O)(=O)c2ccc3ccccc3c2)S1 (stereo unspecified) | – | -63% | Plasma glucose level [6]: 77 mg/dL; pKa [5]: 3.95; Plasma glucose level [7]: 243 mg/dL; Blood lactate [8]: 7.2 mg/dL; Plasma glucose level [9]: 352 mg/dL
27 | O=C1NC(=O)C(S(=O)(=O)c2ccc3ccccc3c2Br)S1 (stereo unspecified) | inactive | – | –
28 | COc1cccc2cccc(S(=O)(=O)C3SC(=O)NC3=O)c12 (stereo unspecified) | inactive | – | –
29 | O=C1NC(=O)C(CSc2ccc3ccccc3c2)S1 (stereo unspecified) | inactive | – | –
30 | CC1(COc2ccc(S(=O)(=O)C3SC(=O)NC3=O)cc2)CCCCC1 (stereo unspecified) | inactive | – | –
31 | O=C1NC(=O)C(S(=O)(=O)Cc2ccc3ccccc3c2)S1 (stereo unspecified) | inactive | – | –
32 | CC1(COc2ccc(CC3SC(=O)NC3=O)cc2)CCCCC1 (stereo unspecified) [CIGLITAZONE] | – | -35% | Plasma glucose level [6]: 83 mg/dL; pKa [5]: 6.82; Plasma glucose level [7]: 285 mg/dL; Plasma glucose level [9]: 313 mg/dL; Blood lactate [10]: 8 mg/dL
33 | CCCCCCCCSC1SC(=O)NC1=O (stereo unspecified) | inactive | – | –
